Measured values as given in ChEMBL document CHEMBL5058577, “EUbOPEN Chemogenomics Library 2 (Multiplex)” (2022).

Tested on: Fibroblast
Experiment: Multiplex assay against human fibroblast
Format: toxicity, cell-based
Summary of the method: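 Values for tubulin, mitochondrial-mass and membrane-permeability phenotypes are per cents of cells with healthy nuclei. These cells were identified by CellPathfinder machine-learning gating of live cells that had been stained at seeding with Hoechst33342, BioTracker Green Microtubule Cytoskeleton Dye, MitoTracker Red and Annexin V Alexa Fluor 680 and imaged on a CQ1 microscope at 37°C and 5% CO2 after compound addition. The gating first set Hoechst high-intensity objects apart from normal cells, then split normal cells into healthy, pyknosed or fragmented nuclei, and pyknosed cells into mitotic or apoptotic.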

[1] = 12 h, 1 µM, compound concentration 1 uM, replicate 1
[2] = 12 h, 1 µM, compound concentration 1 uM, replicate 2
[3] = 12 h, 10 µM, compound concentration 10 uM, replicate 1
[4] = 12 h, 10 µM, compound concentration 10 uM, replicate 2
[5] = 24 h, 1 µM, compound concentration 1 uM, replicate 1
[6] = 24 h, 1 µM, compound concentration 1 uM, replicate 2
[7] = 24 h, 10 µM, compound concentration 10 uM, replicate 1
[8] = 24 h, 10 µM, compound concentration 10 uM, replicate 2
[9] = 48 h, 1 µM, compound concentration 1 uM, replicate 1
[10] = 48 h, 1 µM, compound concentration 1 uM, replicate 2
[11] = 48 h, 10 µM, compound concentration 10 uM, replicate 1
[12] = 48 h, 10 µM, compound concentration 10 uM, replicate 2

CC(C)C[C@H](CO)Nc1nc(S[C@@H](C)c2ccccc2)nc2nc(N)sc12 [AZD-8797]
Population Apoptotic (%) [1]: 25%
Population Fragmented Nuclei (%) [1]: 23%
Population Healthy Nuclei (%) [1]: 62%
Population Hoechst High Intensity Objects (%) [1]: 1%
Population Membrane Permeable-Phenotype (%) [1]: 3%
Population Mitochondria Different-Phenotype (%) [1]: 3%
Population Mitotic Cells (%) [1]: 75%
Population Normal (%) [1]: 98%
Population Pyknosed Nuclei (%) [1]: 13%
Population Tubulin-Different-Phenotype (%) [1]: 23%
Total Cell Count [1]: 146
Population Apoptotic (%) [2]: 31%
Population Fragmented Nuclei (%) [2]: 22%
Population Healthy Nuclei (%) [2]: 55%
Population Hoechst High Intensity Objects (%) [2]: 4%
Population Membrane Permeable-Phenotype (%) [2]: 16%
Population Mitochondria Different-Phenotype (%) [2]: 6%
Population Mitotic Cells (%) [2]: 68%
Population Normal (%) [2]: 95%
Population Pyknosed Nuclei (%) [2]: 21%
Population Tubulin-Different-Phenotype (%) [2]: 46%
Total Cell Count [2]: 92
Population Apoptotic (%) [3]: 38%
Population Fragmented Nuclei (%) [3]: 18%
Population Healthy Nuclei (%) [3]: 64%
Population Hoechst High Intensity Objects (%) [3]: 3%
Population Membrane Permeable-Phenotype (%) [3]: 0%
Population Mitochondria Different-Phenotype (%) [3]: 6%
Population Mitotic Cells (%) [3]: 61%
Population Normal (%) [3]: 96%
Population Pyknosed Nuclei (%) [3]: 17%
Population Tubulin-Different-Phenotype (%) [3]: 46%
Total Cell Count [3]: 156
Population Apoptotic (%) [4]: 36%
Population Fragmented Nuclei (%) [4]: 36%
Population Healthy Nuclei (%) [4]: 41%
Population Hoechst High Intensity Objects (%) [4]: 5%
Population Membrane Permeable-Phenotype (%) [4]: 10%
Population Mitochondria Different-Phenotype (%) [4]: 27%
Population Mitotic Cells (%) [4]: 64%
Population Normal (%) [4]: 94%
Population Pyknosed Nuclei (%) [4]: 21%
Population Tubulin-Different-Phenotype (%) [4]: 66%
Total Cell Count [4]: 122
Population Apoptotic (%) [5]: 44%
Population Fragmented Nuclei (%) [5]: 15%
Population Healthy Nuclei (%) [5]: 69%
Population Hoechst High Intensity Objects (%) [5]: 1%
Population Membrane Permeable-Phenotype (%) [5]: 1%
Population Mitochondria Different-Phenotype (%) [5]: 1%
Population Mitotic Cells (%) [5]: 55%
Population Normal (%) [5]: 98%
Population Pyknosed Nuclei (%) [5]: 14%
Population Tubulin-Different-Phenotype (%) [5]: 24%
Total Cell Count [5]: 124
Population Apoptotic (%) [6]: 31%
Population Fragmented Nuclei (%) [6]: 29%
Population Healthy Nuclei (%) [6]: 54%
Population Hoechst High Intensity Objects (%) [6]: 0%
Population Membrane Permeable-Phenotype (%) [6]: 17%
Population Mitochondria Different-Phenotype (%) [6]: 3%
Population Mitotic Cells (%) [6]: 68%
Population Normal (%) [6]: 99%
Population Pyknosed Nuclei (%) [6]: 15%
Population Tubulin-Different-Phenotype (%) [6]: 46%
Total Cell Count [6]: 103
Population Apoptotic (%) [7]: 57%
Population Fragmented Nuclei (%) [7]: 21%
Population Healthy Nuclei (%) [7]: 66%
Population Hoechst High Intensity Objects (%) [7]: 1%
Population Membrane Permeable-Phenotype (%) [7]: 0%
Population Mitochondria Different-Phenotype (%) [7]: 15%
Population Mitotic Cells (%) [7]: 42%
Population Normal (%) [7]: 98%
Population Pyknosed Nuclei (%) [7]: 12%
Population Tubulin-Different-Phenotype (%) [7]: 38%
Total Cell Count [7]: 168
Population Apoptotic (%) [8]: 33%
Population Fragmented Nuclei (%) [8]: 42%
Population Healthy Nuclei (%) [8]: 38%
Population Hoechst High Intensity Objects (%) [8]: 2%
Population Membrane Permeable-Phenotype (%) [8]: 8%
Population Mitochondria Different-Phenotype (%) [8]: 25%
Population Mitotic Cells (%) [8]: 66%
Population Normal (%) [8]: 97%
Population Pyknosed Nuclei (%) [8]: 19%
Population Tubulin-Different-Phenotype (%) [8]: 85%
Total Cell Count [8]: 126
Population Apoptotic (%) [9]: 50%
Population Fragmented Nuclei (%) [9]: 25%
Population Healthy Nuclei (%) [9]: 60%
Population Hoechst High Intensity Objects (%) [9]: 1%
Population Membrane Permeable-Phenotype (%) [9]: 1%
Population Mitochondria Different-Phenotype (%) [9]: 1%
Population Mitotic Cells (%) [9]: 50%
Population Normal (%) [9]: 98%
Population Pyknosed Nuclei (%) [9]: 13%
Population Tubulin-Different-Phenotype (%) [9]: 11%
Total Cell Count [9]: 135
Population Apoptotic (%) [10]: 47%
Population Fragmented Nuclei (%) [10]: 30%
Population Healthy Nuclei (%) [10]: 48%
Population Hoechst High Intensity Objects (%) [10]: 4%
Population Membrane Permeable-Phenotype (%) [10]: 4%
Population Mitochondria Different-Phenotype (%) [10]: 4%
Population Mitotic Cells (%) [10]: 52%
Population Normal (%) [10]: 95%
Population Pyknosed Nuclei (%) [10]: 20%
Population Tubulin-Different-Phenotype (%) [10]: 54%
Total Cell Count [10]: 95
Population Apoptotic (%) [11]: 60%
Population Fragmented Nuclei (%) [11]: 25%
Population Healthy Nuclei (%) [11]: 65%
Population Hoechst High Intensity Objects (%) [11]: 2%
Population Membrane Permeable-Phenotype (%) [11]: 0%
Population Mitochondria Different-Phenotype (%) [11]: 13%
Population Mitotic Cells (%) [11]: 40%
Population Normal (%) [11]: 97%
Population Pyknosed Nuclei (%) [11]: 9%
Population Tubulin-Different-Phenotype (%) [11]: 35%
Total Cell Count [11]: 168
Population Apoptotic (%) [12]: 35%
Population Fragmented Nuclei (%) [12]: 45%
Population Healthy Nuclei (%) [12]: 40%
Population Hoechst High Intensity Objects (%) [12]: 1%
Population Membrane Permeable-Phenotype (%) [12]: 12%
Population Mitochondria Different-Phenotype (%) [12]: 18%
Population Mitotic Cells (%) [12]: 64%
Population Normal (%) [12]: 98%
Population Pyknosed Nuclei (%) [12]: 14%
Population Tubulin-Different-Phenotype (%) [12]: 89%
Total Cell Count [12]: 121

Cc1ccc(OCC(O)C(C)NC(C)C)c2c1CCC2.Cl (stereo not drawn)
Population Apoptotic (%) [1]: 36%
Population Fragmented Nuclei (%) [1]: 10%
Population Healthy Nuclei (%) [1]: 68%
Population Hoechst High Intensity Objects (%) [1]: 0%
Population Membrane Permeable-Phenotype (%) [1]: 0%
Population Mitochondria Different-Phenotype (%) [1]: 3%
Population Mitotic Cells (%) [1]: 63%
Population Normal (%) [1]: 99%
Population Pyknosed Nuclei (%) [1]: 20%
Population Tubulin-Different-Phenotype (%) [1]: 26%
Total Cell Count [1]: 159
Population Apoptotic (%) [2]: 28%
Population Fragmented Nuclei (%) [2]: 17%
Population Healthy Nuclei (%) [2]: 55%
Population Hoechst High Intensity Objects (%) [2]: 9%
Population Membrane Permeable-Phenotype (%) [2]: 4%
Population Mitochondria Different-Phenotype (%) [2]: 7%
Population Mitotic Cells (%) [2]: 71%
Population Normal (%) [2]: 90%
Population Pyknosed Nuclei (%) [2]: 27%
Population Tubulin-Different-Phenotype (%) [2]: 50%
Total Cell Count [2]: 210
Population Apoptotic (%) [3]: 47%
Population Fragmented Nuclei (%) [3]: 39%
Population Healthy Nuclei (%) [3]: 47%
Population Hoechst High Intensity Objects (%) [3]: 1%
Population Membrane Permeable-Phenotype (%) [3]: 0%
Population Mitochondria Different-Phenotype (%) [3]: 12%
Population Mitotic Cells (%) [3]: 52%
Population Normal (%) [3]: 98%
Population Pyknosed Nuclei (%) [3]: 12%
Population Tubulin-Different-Phenotype (%) [3]: 52%
Total Cell Count [3]: 138
Population Apoptotic (%) [4]: 25%
Population Fragmented Nuclei (%) [4]: 33%
Population Healthy Nuclei (%) [4]: 50%
Population Hoechst High Intensity Objects (%) [4]: 2%
Population Membrane Permeable-Phenotype (%) [4]: 7%
Population Mitochondria Different-Phenotype (%) [4]: 17%
Population Mitotic Cells (%) [4]: 74%
Population Normal (%) [4]: 97%
Population Pyknosed Nuclei (%) [4]: 16%
Population Tubulin-Different-Phenotype (%) [4]: 54%
Total Cell Count [4]: 168
Population Apoptotic (%) [5]: 57%
Population Fragmented Nuclei (%) [5]: 11%
Population Healthy Nuclei (%) [5]: 74%
Population Hoechst High Intensity Objects (%) [5]: 0%
Population Membrane Permeable-Phenotype (%) [5]: 4%
Population Mitochondria Different-Phenotype (%) [5]: 5%
Population Mitotic Cells (%) [5]: 42%
Population Normal (%) [5]: 100%
Population Pyknosed Nuclei (%) [5]: 13%
Population Tubulin-Different-Phenotype (%) [5]: 30%
Total Cell Count [5]: 154
Population Apoptotic (%) [6]: 20%
Population Fragmented Nuclei (%) [6]: 27%
Population Healthy Nuclei (%) [6]: 46%
Population Hoechst High Intensity Objects (%) [6]: 15%
Population Membrane Permeable-Phenotype (%) [6]: 1%
Population Mitochondria Different-Phenotype (%) [6]: 8%
Population Mitotic Cells (%) [6]: 80%
Population Normal (%) [6]: 84%
Population Pyknosed Nuclei (%) [6]: 26%
Population Tubulin-Different-Phenotype (%) [6]: 52%
Total Cell Count [6]: 201
Population Apoptotic (%) [7]: 35%
Population Fragmented Nuclei (%) [7]: 39%
Population Healthy Nuclei (%) [7]: 49%
Population Hoechst High Intensity Objects (%) [7]: 1%
Population Membrane Permeable-Phenotype (%) [7]: 1%
Population Mitochondria Different-Phenotype (%) [7]: 13%
Population Mitotic Cells (%) [7]: 64%
Population Normal (%) [7]: 98%
Population Pyknosed Nuclei (%) [7]: 11%
Population Tubulin-Different-Phenotype (%) [7]: 63%
Total Cell Count [7]: 151
Population Apoptotic (%) [8]: 36%
Population Fragmented Nuclei (%) [8]: 35%
Population Healthy Nuclei (%) [8]: 50%
Population Hoechst High Intensity Objects (%) [8]: 5%
Population Membrane Permeable-Phenotype (%) [8]: 4%
Population Mitochondria Different-Phenotype (%) [8]: 14%
Population Mitotic Cells (%) [8]: 63%
Population Normal (%) [8]: 94%
Population Pyknosed Nuclei (%) [8]: 13%
Population Tubulin-Different-Phenotype (%) [8]: 65%
Total Cell Count [8]: 168
Population Apoptotic (%) [9]: 64%
Population Fragmented Nuclei (%) [9]: 16%
Population Healthy Nuclei (%) [9]: 71%
Population Hoechst High Intensity Objects (%) [9]: 4%
Population Membrane Permeable-Phenotype (%) [9]: 0%
Population Mitochondria Different-Phenotype (%) [9]: 1%
Population Mitotic Cells (%) [9]: 35%
Population Normal (%) [9]: 95%
Population Pyknosed Nuclei (%) [9]: 11%
Population Tubulin-Different-Phenotype (%) [9]: 23%
Total Cell Count [9]: 155
Population Apoptotic (%) [10]: 34%
Population Fragmented Nuclei (%) [10]: 37%
Population Healthy Nuclei (%) [10]: 42%
Population Hoechst High Intensity Objects (%) [10]: 11%
Population Membrane Permeable-Phenotype (%) [10]: 5%
Population Mitochondria Different-Phenotype (%) [10]: 8%
Population Mitotic Cells (%) [10]: 65%
Population Normal (%) [10]: 88%
Population Pyknosed Nuclei (%) [10]: 20%
Population Tubulin-Different-Phenotype (%) [10]: 60%
Total Cell Count [10]: 196
Population Apoptotic (%) [11]: 71%
Population Fragmented Nuclei (%) [11]: 35%
Population Healthy Nuclei (%) [11]: 50%
Population Hoechst High Intensity Objects (%) [11]: 1%
Population Membrane Permeable-Phenotype (%) [11]: 0%
Population Mitochondria Different-Phenotype (%) [11]: 9%
Population Mitotic Cells (%) [11]: 28%
Population Normal (%) [11]: 98%
Population Pyknosed Nuclei (%) [11]: 13%
Population Tubulin-Different-Phenotype (%) [11]: 68%
Total Cell Count [11]: 155
Population Apoptotic (%) [12]: 60%
Population Fragmented Nuclei (%) [12]: 39%
Population Hoechst High Intensity Objects (%) [12]: 7%
Population Membrane Permeable-Phenotype (%) [12]: 5%
Population Mitochondria Different-Phenotype (%) [12]: 10%
Population Mitotic Cells (%) [12]: 40%
Population Normal (%) [12]: 92%
Population Pyknosed Nuclei (%) [12]: 10%
Population Tubulin-Different-Phenotype (%) [12]: 63%
Total Cell Count [12]: 157
